ChEMBL document CHEMBL1142170, “Mechanism of activation of beta-D-2'-deoxy-2'-fluoro-2'-c-methylcytidine and inhibition of hepatitis C virus NS5B RNA polymerase” (Antimicrob Agents Chemother, 2007)

B1: UMP-CMP kinase (Homo sapiens), P30085 (protein)
chain: MKPLVVFVLGGPGAGKGTQCARIVEKYGYTHLSAGELLRDERKNPDSQYGELIEKYIKEGKIVPVEITISLLKREMDQTMAANAQKNKFLIDGFPRNQDNLQGWNKTMDGKADVSFVLFFDCNNEICIERCLERGKSSGRSDDNRESLEKRIQTYLQSTKPIIDLYEEMGKVKKIDASKSVDEVFDEVVQIFDKEG
B2: Uridine-cytidine kinase 1 (Homo sapiens), Q9HA47 (protein)
chain: MASAGGEDCESPAPEADRPHQRPFLIGVSGGTASGKSTVCEKIMELLGQNEVEQRQRKVVILSQDRFYKVLTAEQKAKALKGQYNFDHPDAFDNDLMHRTLKNIVEGKTVEVPTYDFVTHSRLPETTVVYPADVVLFEGILVFYSQEIRDMFHLRLFVDTDSDVRLSRRVLRDVRRGRDLEQILTQYTTFVKPAFEEFCLPTKKYADVIIPRGVDNMVAINLIVQHIQDILNGDICKWHRGGSNGRSYKRTFSEPGDHPGMLTSGKRSHLESSSRPH

Key:
Type in all cases: cell-based
[1] = substrate: C[C@@]1(F)[C@H](O)[C@@H](COP(=O)(O)O)O[C@H]1n1ccc(N)nc1=O; test: (§1) Ratio of Kcat to Km for YMPK activity expressed in Huh7 cells; conditions: Homo sapiens; Huh-7
Summary of the method: (§2)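 Human YMPK cloned from Huh-7 cells, 37°C, coupled pyruvate kinase/lactate dehydrogenase assay following NADH at 340 nm. Tris-HCl pH 7.5, 1 mM ATP, MgCl2. Enzyme 80 nM with natural monophosphates, 200 nM with the analog monophosphate. Monophosphate substrate concentration varied, steady-state parameters as mean ± SD.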

[2] = substrate: Nc1ccn([C@H]2C[C@H](O)[C@@H](COP(=O)(O)O)O2)c(=O)n1; test: as §1; conditions: Homo sapiens; Huh-7; summary of the method: as §2
[3] = substrate: Nc1ccn([C@@H]2O[C@H](COP(=O)(O)O)[C@@H](O)[C@H]2O)c(=O)n1; test: as §1; conditions: Homo sapiens; Huh-7; summary of the method: as §2
[4] = substrate: O=c1ccn([C@@H]2O[C@H](COP(=O)(O)O)[C@@H](O)[C@H]2O)c(=O)[nH]1; test: as §1; conditions: Homo sapiens; Huh-7; summary of the method: as §2
[5] = substrate: C[C@@]1(F)[C@H](O)[C@@H](COP(=O)(O)O)O[C@H]1n1ccc(N)nc1=O; test: (§3) Activity of human YMPK expressed in Huh7 cells assessed as phosphorylation by coupled enzyme assay; conditions: Huh-7; summary of the method: as §2
[6] = substrate: Nc1ccn([C@H]2C[C@H](O)[C@@H](COP(=O)(O)O)O2)c(=O)n1; test: as §3; conditions: Huh-7; summary of the method: as §2
[7] = substrate: Nc1ccn([C@@H]2O[C@H](COP(=O)(O)O)[C@@H](O)[C@H]2O)c(=O)n1; test: as §3; conditions: Huh-7; summary of the method: as §2
[8] = substrate: O=c1ccn([C@@H]2O[C@H](COP(=O)(O)O)[C@@H](O)[C@H]2O)c(=O)[nH]1; test: as §3; conditions: Huh-7; summary of the method: as §2
[9] = substrate: O=c1ccn([C@@H]2O[C@H](CO)[C@@H](O)[C@H]2O)c(=O)[nH]1; test: Activity of human UCK1 expressed in Huh7 cells assessed as phosphorylation by coupled enzyme assay; conditions: Huh-7
Summary of the method: (§4)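 His-tagged human UCK-1 cloned from Huh-7 cells, assayed at 25°C by pyruvate kinase/lactate dehydrogenase coupling, NADH oxidation at 340 nm. Buffer 64 mM Tris-HCl pH 7.5, 1 mM ATP, Mg2+, phosphoenolpyruvate. Enzyme 41 nM, or 410 nM for 2′-C-methyl cytidines. Substrate concentration varied. Steady-state parameters reported as mean ± SD.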

[10] = substrate: O=c1ccn([C@@H]2O[C@H](CO)[C@@H](O)[C@H]2O)c(=O)[nH]1; test: Ratio of Kcat to Km for UCK1 activity expressed in Huh7 cells; conditions: Homo sapiens; Huh-7; summary of the method: as §4

Row | Protein | kcat/Km [1] [M⁻¹ s⁻¹] | kcat/Km [2] [M⁻¹ s⁻¹] | kcat/Km [3] [M⁻¹ s⁻¹] | kcat/Km [4] [M⁻¹ s⁻¹] | kcat [5] [s⁻¹] | Km [6] [µM] | kcat [6] [s⁻¹] | Km [7] [µM] | kcat [7] [s⁻¹] | Km [8] [µM] | kcat [8] [s⁻¹] | Km [9] [µM] | kcat [9] [s⁻¹] | kcat/Km [10] [M⁻¹ s⁻¹]
1 | B1 | 12000 | 36000 | 540000 | 540000 | 3.3 | 837 | 30 | 56 | 30 | 151 | 81 |  |  | 
2 | B2 |  |  |  |  |  |  |  |  |  |  |  | 407 | 0.51 | 1300
